Compound activity: PubChem BioAssay, The Scripps Research Institute Molecular Screening Center
TDP2 inh: TDP2 (human) inhibition, absorbance primary screen | O95551 | recombinant TDP2, T5PNP hydrolysis, p-nitrophenol absorbance 415 nm | inhibition, % at 12.8 µM | actives 0.34% (n = 370,000);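 active = inhibition above the mean of all tested compounds plus 3 SD, set per campaign, cut at about 25% in these data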;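 note: 0% = DMSO with enzyme and 100% = buffer with substrate but no TDP2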
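Assay system: recombinant human TDP2 / Reagent: T5PNP substrate at 5 mM, a TopII-DNA adduct mimic / Measured by: epi absorbance from released p-nitrophenol / Evaluation: % inhibition relative to enzyme-containing and enzyme-free wells / Control set: enzyme-free and DMSO wells / Replicates: each compound tested once, singlicate / Schedule: enzyme reaction with compound for 2 h at 37 °C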
LEDGF integ inh: blocks HIV-1 LEDGF/p75-dependent DNA integration; AID 743269; actives 0.64% (n = 370,000); TR-FRET IN-LEDGF/p75 DNA integration, Eu/Cy5; inhibition, % at 3.7 µM;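 active = inhibition above the screen-wide mean plus 3 SD, cut at about 13% in these data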;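 note: signal is the Cy5 over europium emission ratio at 671 and 618 nm; 0% = plate median of compound wells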
Rin1 Abl inh: inhibitors of human Rin1-Abl protein interaction | AID 588664 | P00519+Q13671 | actives 0.4% (n = 360,000) | inhibition, % at 7.35 µM | TR-FRET Rin1/Abl binding, biochemical; in the data active = inhibition above about 5%, passing the limit was not always enough
Target sequence (P00519 whole entry, looked up): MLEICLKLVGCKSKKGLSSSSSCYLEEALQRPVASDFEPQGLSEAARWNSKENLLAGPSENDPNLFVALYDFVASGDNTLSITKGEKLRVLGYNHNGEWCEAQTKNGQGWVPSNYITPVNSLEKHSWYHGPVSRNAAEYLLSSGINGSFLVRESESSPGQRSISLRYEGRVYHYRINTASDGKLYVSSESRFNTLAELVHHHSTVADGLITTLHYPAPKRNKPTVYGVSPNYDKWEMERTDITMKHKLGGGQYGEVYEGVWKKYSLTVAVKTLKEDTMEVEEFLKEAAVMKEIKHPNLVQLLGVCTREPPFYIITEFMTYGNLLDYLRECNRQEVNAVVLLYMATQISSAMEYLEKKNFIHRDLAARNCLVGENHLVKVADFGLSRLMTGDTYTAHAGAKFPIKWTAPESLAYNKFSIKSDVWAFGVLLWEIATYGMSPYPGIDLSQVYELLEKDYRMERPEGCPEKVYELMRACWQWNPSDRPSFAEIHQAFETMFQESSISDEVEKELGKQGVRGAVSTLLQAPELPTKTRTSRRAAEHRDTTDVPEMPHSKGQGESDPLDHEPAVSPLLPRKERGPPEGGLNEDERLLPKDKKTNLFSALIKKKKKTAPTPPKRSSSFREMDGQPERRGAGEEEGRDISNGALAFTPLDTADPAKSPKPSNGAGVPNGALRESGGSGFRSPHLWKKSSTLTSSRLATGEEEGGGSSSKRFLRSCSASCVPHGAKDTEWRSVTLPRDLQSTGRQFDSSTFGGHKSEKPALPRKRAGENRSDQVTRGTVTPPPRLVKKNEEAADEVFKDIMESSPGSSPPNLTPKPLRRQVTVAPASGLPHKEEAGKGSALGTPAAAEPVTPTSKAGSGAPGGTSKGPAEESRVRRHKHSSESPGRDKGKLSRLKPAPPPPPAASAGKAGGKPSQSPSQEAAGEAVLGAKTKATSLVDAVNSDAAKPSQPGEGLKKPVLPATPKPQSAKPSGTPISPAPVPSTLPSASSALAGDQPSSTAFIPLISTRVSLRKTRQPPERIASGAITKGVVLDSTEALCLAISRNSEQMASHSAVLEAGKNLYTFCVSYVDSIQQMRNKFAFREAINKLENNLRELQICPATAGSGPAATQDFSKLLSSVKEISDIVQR
Target sequence (Q13671 whole entry, looked up): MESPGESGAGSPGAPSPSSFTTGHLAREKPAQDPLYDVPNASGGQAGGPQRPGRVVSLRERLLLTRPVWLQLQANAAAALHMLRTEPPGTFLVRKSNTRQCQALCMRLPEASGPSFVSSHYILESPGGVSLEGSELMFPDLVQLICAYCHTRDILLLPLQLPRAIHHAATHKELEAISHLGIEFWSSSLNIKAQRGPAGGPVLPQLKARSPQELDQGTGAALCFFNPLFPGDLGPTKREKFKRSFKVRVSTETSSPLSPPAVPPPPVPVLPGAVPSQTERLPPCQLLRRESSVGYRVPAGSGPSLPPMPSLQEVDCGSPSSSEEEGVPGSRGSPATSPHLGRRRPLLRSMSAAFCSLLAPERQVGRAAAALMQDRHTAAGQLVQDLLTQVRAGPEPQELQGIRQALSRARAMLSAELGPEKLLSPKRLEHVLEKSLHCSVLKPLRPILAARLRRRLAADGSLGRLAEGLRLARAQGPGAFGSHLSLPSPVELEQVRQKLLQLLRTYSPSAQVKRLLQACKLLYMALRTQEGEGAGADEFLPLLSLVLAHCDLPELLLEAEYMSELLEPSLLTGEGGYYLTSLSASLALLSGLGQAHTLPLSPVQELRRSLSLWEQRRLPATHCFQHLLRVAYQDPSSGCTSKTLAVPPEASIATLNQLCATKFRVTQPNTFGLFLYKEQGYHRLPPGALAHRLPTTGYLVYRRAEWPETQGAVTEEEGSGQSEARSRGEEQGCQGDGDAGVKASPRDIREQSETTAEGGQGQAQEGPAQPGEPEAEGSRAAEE
UHRF1 binding: blocks human UHRF1 binding to methylated DNA; Q96T88; UHRF1 binding to methylated oligo, TR-FRET; inhibition, % at 4.4 µM; actives 0.75% (n = 370,000); AID 687016; in the data active = inhibition above about 21%;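 note: UHRF1 SRA domain binding a hemimethylated CpG hairpin DNA probe; 0% = median of test compound wells and 100% = reference inhibitor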
MBD2 inh: inhibitors of human MBD2 binding to methylated oligonucleotide. Q9UBB5. TR-FRET. inhibition, % at 4.4 µM. actives 0.31% (n = 370,000); in the data active = inhibition above about 13%
TDP2 confirm: confirmation of human TDP2 inhibitors; shares compounds with TDP2 inh; recombinant human TDP2, absorbance read-out; inhibition, % at 12.8 µM; actives 22% (n = 1,100); in the data active = inhibition above about 25%;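 note: 0% = vehicle with enzyme and 100% = no enzyme buffer only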
Numbers without * were called inactive; nt = not tested or not shown. Shown are actives, neighbours in structure and some others; about 1.9% of the full set was active somewhere.

SMILES	TDP2 inh	LEDGF integ inh	Rin1 Abl inh	UHRF1 binding	MBD2 inh	TDP2 confirm
CC1=NN(c2ccccc2)C(=O)C1N=Nc1ccc(N)cc1 (configuration not stated)	28.8*	3.6	-2.6	-7.2	-5.3	-1.1
CCn1c(COc2ccc(C)cc2)nnc1SCc1cccc(C(F)(F)F)c1	-9.0	0.3	nt	-1.2	-2.1	nt
O=S(=O)(NC1CCSc2ccccc21)c1ccc(Cl)nc1 (configuration not stated)	28.5*	1.6	1.0	-3.6	1.7	-1.5
C=CCc1ccccc1OCC(O)CN1CCN(c2ccccc2F)CC1 (configuration not stated)	4.1	-1.1	1.2	-0.7	4.6	nt
O=C(C1CCCN1S(=O)(=O)c1cccc2ccccc12)N1CCN(c2ccccc2)CC1 (configuration not stated)	5.4	-0.2	nt	-2.7	-4.3	nt
O=C(/C=C/c1ccco1)Nc1nc(-c2ccccc2)cs1	5.0	-1.0	2.9	0.7	3.4	nt
Cc1[nH][nH]c(=O)c1C(c1ccc(-c2ccc(Cl)c(C(=O)O)c2)o1)c1c(C)[nH][nH]c1=O	50.9*	8.4	5.2	16.3	-0.4	-4.8
CCOC(=O)C1(CCOC)CCN(C(=O)c2sccc2C)CC1	26.0*	-3.1	-1.8	-0.5	-1.0	-9.9
CC(C)c1ccc(NC(=O)NCc2ccccn2)cc1	52.2*	-4.5	0.6	-2.8	0.9	3.2
CCC(=O)N(C1=C(NC)C(=O)c2ccccc2C1=O)C(C)C	6.3	1.3	-8.2	-0.5	-4.8	nt
CCN(CC)CCCN1C(=O)C2C(C(=O)Nc3ccc(C(C)C)cc3)C3C=CC2(O3)C1C(=O)NC1CCCCC1 (configuration not stated)	26.7*	1.2	3.1	-0.7	-3.8	-1.6
O=C(c1cccnc1)N1CCN(Cc2ccc3ccccc3c2)CC1	30.6*	-2.9	2.2	-3.9	2.1	-0.3
COc1ccc(-c2cc(C(=O)NN=Cc3ccccc3[N+](=O)[O-])[nH]n2)cc1	-2.0	-1.7	nt	1.5	2.6	nt
Cc1nnc(SCC(=O)N(C)Cc2ccccc2)[nH]c1=O	43.4*	0.5	-0.7	1.6	4.4	-5.0
COc1ccccc1C(=O)Nc1nc(C)cc(C)n1	25.1*	-3.2	-4.1	1.0	3.4	1.0
COc1ccc2nc(/N=C/c3c(C)[nH]n(-c4ccc(C)cc4)c3=O)sc2c1	30.7*	0.7	3.8	-10.2	-1.9	13.6
CCOc1ccc(-n2c(SCC(=O)NN=Cc3ccc(C(=O)O)cc3)nnc2-c2cccnc2)cc1	5.1	1.8	nt	-2.6	-1.1	nt
N#CCCn1cc(C(=O)N2CCOCC2)c(-c2ccc3c(c2)OCCO3)n1	24.9*	1.5	1.8	-4.5	1.9	-8.7
COC(=O)c1ccc(OCC(O)CNCC(c2ccc(OC)cc2)N(C)C)c(OC)c1 (configuration not stated)	26.1*	3.0	-1.4	1.2	0.4	12.9
CCN(c1ccccc1)c1cc2ccccc2c(=O)[nH]1	27.6*	12.2	4.3	-5.1	-1.8	76.3*
Cc1ccc(C2C(C#N)=C(N)Oc3n[nH]c(-c4cccs4)c32)s1 (configuration not stated)	34.3*	5.9	1.8	-8.4	-4.3	0.4
COC(=O)[C@]12C[C@H](CC(=O)N3CCCC3)C(=O)N(Cc3ccco3)C1=C[C@H](C(C)(C)C)O[C@@H]2C	7.9	1.1	nt	0.6	-0.8	nt
CC1CCN(CCCNC(=O)c2ccc(CS(=O)(=O)Cc3ccc(Cl)cc3)o2)CC1	27.1*	1.5	1.2	-1.3	-1.2	-7.9
COC(=O)[C@]12C[C@H](CC(=O)N3CCC(c4ccccc4)CC3)C(=O)N(CCC3=CCCCC3)C1=C[C@H](C1CCCC1)O[C@@H]2C	3.2	-2.7	nt	-1.7	5.1	nt
O=[N+]([O-])c1ccc(CN2CCN(c3ccccc3Cl)CC2)o1	27.2*	6.3	-1.8	0.7	-3.4	17.9
SMILES	TDP2 inh	LEDGF integ inh	Rin1 Abl inh	UHRF1 binding	MBD2 inh	TDP2 confirm
CC(=O)c1cc(-c2ccc3nonc3c2)c(=O)n2c1CCC2	-4.0	-3.0	nt	1.4	-3.3	nt
O=C(Nc1ccc(Oc2ccccc2)nc1)C1CCN(Cc2ccccc2)CC1	7.2	-2.2	-0.5	-0.4	-2.7	nt
CCOC(=O)c1[nH]c(=O)[nH]c1CSc1ccccn1	2.8	-0.1	1.9	0.9	-0.8	nt
C/C(=N\N=C(N)N)c1cc(Cl)ccc1Cl	-5.8	-5.3	1.3	3.9	2.0	nt
CCC(NC(=O)Nc1ccc(O)cc1)(C(F)(F)F)C(F)(F)F	26.8*	15.1*	1.1	8.7	-10.9	5.2
C/C(=N\NC(=O)c1ccccc1O)c1cccc(NC(=O)c2ccccc2)c1	0.5	-1.8	0.7	-2.6	-1.9	nt
CCN(CC)C(=O)CC[C@H]1CC[C@]2(CCCN(Cc3nccn3C)C2)O1	5.8	-3.2	nt	-0.3	3.4	nt
COc1ccc(CC(=O)Nn2c(-c3ccccc3)nc3ccccc3c2=O)cc1	-1.0	2.5	-2.2	-1.7	-2.8	nt
Cc1ccc2c(c1)C(CS(=O)(=O)NCC(C)C)NC2 (configuration not stated)	-9.4	-1.7	nt	-8.8	-7.3	nt
COc1ccc(N2C(=O)CC(Nc3ccc(N4CCOCC4)cc3)C2=O)c(OC)c1 (configuration not stated)	24.6*	11.5	-1.9	-5.9	-9.3	6.9
CCCCCN(C(=O)NC(=O)Nc1ccc(C)cc1)S(=O)(=O)c1ccccc1	4.0	-0.9	1.0	8.8	3.0	nt
COc1ccc2ccccc2c1C=NNC(=O)CN1CCN(Cc2ccccc2)CC1	-10.6	0.7	nt	-1.9	-0.6	nt
O=C(COC(=O)c1ccc(Sc2ncn[nH]2)c([N+](=O)[O-])c1)Nc1cccc(Cl)c1F	4.5	-0.6	nt	-3.2	-4.0	nt
CN(CCCOC(=O)c1cc2ccccc2o1)C1CN(Cc2cn(Cc3ccccc3Cl)nn2)S(=O)(=O)C1 (configuration not stated)	-8.8	2.8	nt	5.5	1.5	nt
CNc1nc(N)c([N+](=O)[O-])c(Nc2cccc(Br)c2)n1	8.2	0.5	nt	0.1	-3.0	nt
N#Cc1ccc(Cn2nnc(-c3ccc(N4CCOCC4)cc3)n2)cc1	-1.8	-2.0	nt	-1.6	1.4	nt
CCOc1ccc(CCNC(=O)C2CC(=O)N(CCc3ccc(OC)c(OC)c3)C2)cc1OCC (configuration not stated)	25.1*	0.5	1.7	0.3	0.9	2.5
COc1ccc2c(/C=N/Nc3ccc(C(=O)O)cc3)c[nH]c2c1	-5.9	-1.1	0.5	0.0	3.1	nt
COc1cc(N(C(C)=O)c2ccc(O)cc2)c2ncccc2c1	-3.6	-2.0	4.0	3.4	4.7	nt
COc1cccc(/C=C2\SC(=S)N(CC(=O)N(C)C3CCS(=O)(=O)C3)C2=O)c1 (configuration not stated)	30.1*	2.4	2.4	23.5*	8.8	-3.1
